Most compounds without a hit are left out; they make up all but 2.8% or so of the library.
E-sel inducer: induces E-selectin expression in human endothelial cells; activation, % at 7.58 µM; P16581; AID 686992; 260,000 tested, 0.37% active; HUVEC E-selectin immunofluorescence imaging; normalized: neutral wells 0, TNF-alpha wells 100;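 active = mean E-selectin-positive cell signal at least 10% of the positive control, reached in at least 60% of replicates, without over 20% cell loss; inconclusive = no rule given, readout overlaps actives, possibly toxicity-flagged; inactive = the rest, including those meeting only one limit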
Target sequence (P16581 whole entry, looked up): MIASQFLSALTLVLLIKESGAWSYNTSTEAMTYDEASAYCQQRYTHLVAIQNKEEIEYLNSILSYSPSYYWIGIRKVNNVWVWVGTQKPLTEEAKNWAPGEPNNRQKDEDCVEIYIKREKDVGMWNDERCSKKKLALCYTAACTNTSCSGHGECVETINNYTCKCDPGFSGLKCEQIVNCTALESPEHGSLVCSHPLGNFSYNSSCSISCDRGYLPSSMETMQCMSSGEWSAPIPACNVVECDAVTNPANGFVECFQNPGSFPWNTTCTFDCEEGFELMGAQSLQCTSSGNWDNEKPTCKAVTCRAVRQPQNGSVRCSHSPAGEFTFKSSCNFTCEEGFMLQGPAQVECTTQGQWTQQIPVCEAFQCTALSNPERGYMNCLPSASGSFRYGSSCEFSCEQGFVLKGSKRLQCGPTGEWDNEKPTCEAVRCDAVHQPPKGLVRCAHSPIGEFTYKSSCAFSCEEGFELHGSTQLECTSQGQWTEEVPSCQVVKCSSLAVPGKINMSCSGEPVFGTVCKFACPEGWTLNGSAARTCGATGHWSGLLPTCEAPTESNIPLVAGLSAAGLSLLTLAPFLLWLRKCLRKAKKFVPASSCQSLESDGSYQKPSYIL
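Material: HUVEC primary endothelial cells; Amount: 3,000 cells per well; Dosing: single concentration; Medium: EGM-2 growth medium on 0.1% gelatin-coated wells; Read-out basis: percent E-selectin-positive cells; Signal: immunofluorescence imaging; Control set: TNF-alpha, DMSO.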
DENV2 CPE: inhibitors of DENV2 cytopathic effect | DENV2-infected cells, cytopathic effect rescue, plate reader | CPE inhibition, % at 9.99 µM | 350,000 tested, 1.7% active; in the data active = CPE inhibition above about 20%, passing the limit was not always enough; inconclusive = no clear call, values can overlap the other calls; tested in BHK-21 cells;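 note: 0% = median of neutral control wells and 100% = median of positive control wells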
SIRT5 inh: sirtuin-5 (human) deacylase inhibition | Purified SirT5, succinyl-peptide AMC, trypsin-coupled fluorescence | inhibition, % at 15 µM | 330,000 tested, 1.1% active; in the data active = inhibition above about 15%; inconclusive = no clear call, values can overlap the other calls
An asterisk follows results filed as active; u = inconclusive; x = not tested or not shown.

SMILES | E-sel inducer | DENV2 CPE | SIRT5 inh
Cc1cccc(-c2ccc(C3[C@@H]4CN(C(=O)Cc5ccncc5)C[C@H]3N4)cc2)c1 (stereo partly specified) | 0.2 | -4.7 | -2.2
COc1ccc(CN(C)C[C@@H]2Oc3c(NC(=O)C4CCOCC4)cccc3C(=O)N([C@@H](C)CO)C[C@H]2C)cc1 | -0.2 | 4.5 | 0.5
C/C=C/c1ccc2c(c1)O[C@H](CN(C)C(=O)Nc1cc(F)ccc1F)[C@H](C)CN([C@H](C)CO)S2(=O)=O | 0.0 | 2.5 | 6.4
CC(C)c1ccc(NC(=O)CNCC(c2ccccc2)N(C)C)cc1 (stereo unspecified) | x | 9.7 | 16.9*
Cc1ccc(CNC(=O)c2cccc3c2C(=O)c2ccc(N4CCOCC4)cc2S3(=O)=O)cc1 | 0.0 | 31.1* | x
CC(=O)NC[C@@H]1[C@H](c2ccc(-c3ccccc3)cc2)[C@H](CO)N1C(=O)C1CC1 | 0.0 | 76.2* | -0.9
O=C(c1cnccn1)N1CC(=O)N2[C@H](CO)[C@H](c3ccc(C#CCc4ccccc4)cc3)[C@H]2C1 | -0.3 | -15.4 | 0.3
Cc1ccccc1NC(=O)COC(=O)c1n[nH]c(=O)c2ccccc12 | -0.1 | -1.7 | 1.9
CC(=O)C1=C(C)Nc2ncnn2C1c1ccc(O)cc1 (stereo unspecified) | 44.1* | 12.2 | -6.3
CO[C@@H]1CN(C)C(=O)c2ccc(NC(=O)C3CC3)cc2OC[C@H](C)N(Cc2ccncc2)C[C@@H]1C | 0.0 | 2.0 | -0.8
NC(Cc1ccc(F)cc1)c1csc(Nc2cc(NCc3ccco3)ncn2)n1 (stereo unspecified) | 1.2 | 12.9 | 1.0
Cc1cc(C)cc(NC2=C(N)C(=O)c3ccccc3C2=O)c1 | x | x | 16.1*
C[C@@H]1CN([C@H](C)CO)C(=O)c2cccc(NC(=O)C3CCOCC3)c2O[C@H]1CN(C)C(=O)Nc1ccccc1 | 172.9* | 1.1 | -8.8
COCCOC(=O)N1C(=O)[C@@]2(c3cc(C#CCC(C(=O)OC)C(=O)OC)ccc31)[C@H](c1ccccc1OCCO)N1[C@H](c3ccccc3)[C@H](c3ccccc3)OC(=O)[C@H]1[C@@H]2C(=O)N1CCN(c2ncccn2)CC1 | x | 7.4 | 2.0
N#Cc1cc([N+](=O)[O-])ccc1N1CCN(c2ccccc2O)CC1 | 1.2 | x | -0.5
CCOC(=O)c1sc2nc(C)nc(NCc3cccnc3)c2c1C | 1.1 | x | 8.1
C[C@H]1CN([C@@H](C)CO)C(=O)c2cccc(NC(=O)Nc3cccc4ccccc34)c2O[C@H]1CN(C)C(=O)Nc1ccccc1 | 0.2 | -6.8 | 2.3
CN1c2ccc(-c3ccccc3)cc2[C@H]2[C@H](CCN2C(=O)c2ccc(F)cc2)[C@H]1CO | -0.5 | -0.8 | 2.4
Cc1cc(OC(=O)c2ccccc2[N+](=O)[O-])c([N+](=O)[O-])c(=O)[nH]1 | -0.3 | 2.6 | -1.2
CC(=O)N(C)C[C@H]1Oc2cc(C#CCC(C)C)ccc2S(=O)(=O)N([C@H](C)CO)C[C@@H]1C | -2.3 | -8.2 | -3.0
CCC(=O)N(C)C[C@@H]1Oc2ncc(-c3ccc(C)cc3)cc2C(=O)N([C@@H](C)CO)C[C@H]1C | -0.3 | 22.2* | 1.6
COc1ccc(S(=O)(=O)N(C)C[C@H]2Oc3ccc(NC(=O)c4ccncc4)cc3C(=O)N([C@@H](C)CO)C[C@@H]2C)cc1 | 47.0* | -7.0 | 4.1
C[C@H](CO)N1C[C@H](C)[C@@H](CN(C)C)OCCCC[C@H](C)Oc2ccc(NS(C)(=O)=O)cc2C1=O | -0.3 | x | x
C[C@@H]1CCCCO[C@H](CN(C)CC2CCCCC2)[C@@H](C)CN([C@H](C)CO)C(=O)c2cc(NC(=O)Nc3cccc4ccccc34)ccc2O1 | 0.2 | -3.1 | 1.6
COc1ccc(C(=O)NC2CC3CCCC(C2)N3Cc2ccccc2)cc1 (stereo unspecified) | x | -6.3 | -2.4
SMILES | E-sel inducer | DENV2 CPE | SIRT5 inh
C[C@@H]1CN([C@H](C)CO)C(=O)c2c(c3ccccc3n2C)-c2ccccc2CO[C@@H]1CN(C)Cc1ccc2c(c1)OCO2 | -3.5 | 2.5 | 12.3
COc1ccc2c3c(n(C)c2c1)[C@@H](CO)N(Cc1ccccc1)CC31CN(C(=O)Nc2cccc(F)c2)C1 | 0.7 | -4.4 | 1.6
Cc1cccc(-c2ccc([C@@H]3[C@H]4CN(C(=O)Cc5ccccn5)CC(=O)N4[C@H]3CO)cc2)c1 | 2.6 | 1.9 | -4.7
CC(C)CC#Cc1cnc2c(c1)C(=O)N([C@H](C)CO)C[C@@H](C)[C@H](CN(C)C(=O)C1CCOCC1)O2 | 0.8 | 37.9* | 0.0
CC(=O)N1CC(=O)N2[C@@H](CO)[C@H](c3ccc(-c4ccc(C(=O)N(C)C)cc4)cc3)[C@@H]2C1 | 0.4 | 4.8 | 22.7*
O=C(c1ccccc1F)N1CCC2CC1c1cc(N3CCCCC3)ccc12 (stereo unspecified) | x | 41.7* | 1.0
C[C@@H]1CCCCO[C@H](CN(C)Cc2ccc(C(F)(F)F)cc2)[C@H](C)CN([C@H](C)CO)C(=O)c2cc(NS(=O)(=O)c3ccc(Cl)cc3)ccc2O1 | 0.0 | 4.0 | 14.4
CN1C(=O)c2cc(NC(=O)c3ccc(F)cc3)ccc2OC[C@@H]2O[C@H](CC(=O)NC3CCC3)CC[C@@H]21 | 0.1 | -1.1 | -0.5
O=C(c1c(F)cccc1F)N(Cc1ccccc1)Cc1ccccc1 | 31.7* | -3.3 | -2.2
COc1cc(/C=C/c2cccc[n+]2C)ccc1OCC(=O)Nc1cccc(Cl)c1 | 2.8 | 24.8* | -1.2
CC(=O)N(C)C[C@@H]1Oc2cc(C#Cc3cccc(F)c3)ccc2S(=O)(=O)N([C@@H](C)CO)C[C@H]1C | -0.3 | 9.2 | 0.4
CSc1ccc(/C=N/NC(=O)c2ccc3nc[nH]c3c2)cc1 | 40.5* | -12.7 | x
CCC(=O)N(C)C[C@@H]1Oc2ncc(-c3ccc(C)cc3)cc2C(=O)N([C@@H](C)CO)C[C@@H]1C | -0.4 | -6.4 | 1.9
CC(C)Cc1cc(C(=O)N2CCC(N3CCC(C(=O)NC4CC4)CC3)CC2)n[nH]1 | x | 1.2 | 17.1*
C[C@H](CO)N1C[C@H](C)[C@@H](CN(C)C(=O)C2CCCCC2)OCCCC[C@H](C)Oc2ccc(NC(=O)Nc3ccccc3)cc2C1=O | 1.7 | 4.7 | 1.3
COc1ccc2c3c(n(C)c2c1)[C@H](CO)N(C)CC31CCN(S(=O)(=O)c2cccs2)CC1 | -0.5 | u | x
CN[C@H]1C[C@H]2c3[nH]c4ccccc4c3CCN2C(=O)[C@H]1[C@H](C)O | 0.2 | 23.8* | -10.6
CN(C)C(=O)[C@@H]1[C@@H](CO)[C@@H]2Cn3c(ccc(C4=CCCC4)c3=O)[C@H]1N2S(=O)(=O)c1cn(C)cn1 | -0.1 | 22.3* | -29.3
C[C@@H]1CN([C@@H](C)CO)C(=O)c2cc(C3=CCCCC3)cnc2O[C@H]1CN(C)C(=O)Nc1ccc(F)cc1 | 0.7 | 0.6 | 9.4
CC(C)(C)c1ccc(C(=O)Nc2cccc3ncccc23)cc1 | 0.0 | -7.3 | 2.0

From PubChem
